Measured values pooled from the literature.
Compare with care: the assays were run in different laboratories.
Target: Serine/threonine-protein kinase TAO1 (TAOK1, Homo sapiens, UniProt Q7L7X3)
One construct used (Q7L7X3 1-1001): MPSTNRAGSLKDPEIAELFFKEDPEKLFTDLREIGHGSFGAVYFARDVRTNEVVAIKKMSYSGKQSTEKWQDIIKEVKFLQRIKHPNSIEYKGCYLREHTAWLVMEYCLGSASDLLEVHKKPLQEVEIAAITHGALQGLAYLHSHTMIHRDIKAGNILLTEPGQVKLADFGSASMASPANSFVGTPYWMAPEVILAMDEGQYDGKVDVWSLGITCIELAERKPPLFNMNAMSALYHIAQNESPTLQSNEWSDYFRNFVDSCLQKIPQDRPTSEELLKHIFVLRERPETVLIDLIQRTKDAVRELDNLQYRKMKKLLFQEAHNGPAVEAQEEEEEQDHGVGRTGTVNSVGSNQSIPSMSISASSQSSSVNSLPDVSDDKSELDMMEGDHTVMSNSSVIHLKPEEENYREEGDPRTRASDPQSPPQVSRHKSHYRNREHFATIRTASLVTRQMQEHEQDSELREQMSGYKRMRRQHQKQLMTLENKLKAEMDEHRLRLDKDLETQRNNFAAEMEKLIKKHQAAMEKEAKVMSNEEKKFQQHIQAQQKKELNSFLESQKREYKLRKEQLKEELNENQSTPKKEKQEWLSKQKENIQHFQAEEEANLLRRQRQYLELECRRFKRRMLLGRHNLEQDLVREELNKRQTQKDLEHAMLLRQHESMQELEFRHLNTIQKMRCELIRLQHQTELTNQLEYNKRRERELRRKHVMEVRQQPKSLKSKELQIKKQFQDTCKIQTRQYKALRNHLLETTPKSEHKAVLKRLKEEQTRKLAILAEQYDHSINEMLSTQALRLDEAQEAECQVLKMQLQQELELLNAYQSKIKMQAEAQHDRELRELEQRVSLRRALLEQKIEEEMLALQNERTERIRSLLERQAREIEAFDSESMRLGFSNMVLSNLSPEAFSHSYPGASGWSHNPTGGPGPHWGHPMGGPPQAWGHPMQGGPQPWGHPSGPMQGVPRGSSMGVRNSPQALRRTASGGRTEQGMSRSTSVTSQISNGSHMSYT

Structure (SMILES)	test	setting	endpoint	result
COc1cc(Cl)c(C(=O)N[C@@H](CN[C@H]2CC[C@@H](N)CC2)Cc2ccc(C#N)cc2)cc1-c1ccc(CN[C@H](C)c2ccc(C)cc2)o1	enzyme activity, inhibitor	1 µM	remaining activity	97%
CCCOc1ccc(OC)c(F)c1C(=O)c1ccc(C(=O)N[C@@H]2CNC[C@H]2NC(=O)c2ccc3[nH]ncc3c2)cc1	enzyme activity, inhibitor	10 µM	remaining activity	74%
COc1ccc2cc(OCC3(C(=O)O)CN(C(=O)c4ccc(F)cc4)C3)ccc2c1	cell-free assay, competition with immobilised ligand	1 µM	remaining binding	100%
CCN(CC)c1ccc(C2=NNC(=O)CC2C)cc1[N+](=O)[O-] (stereo not drawn)	enzyme activity, inhibitor	10 µM	remaining activity	115%
CO[C@@H](C)c1c(Nc2ccc([C@H](N(C)C(=O)C3CCS(=O)(=O)CC3)C(F)(F)F)cc2)cnc2cc(Cl)nn12	cell-free assay, competition with immobilised ligand	1 µM	remaining binding	100%
Cc1ccc(C(=O)NCc2ccsc2)cc1C#Cc1cn(C(C)C)c2ncnc(N)c12	enzyme activity, inhibitor	1 µM	activity vs control	48%
CNC(=O)c1cc(Oc2ccc(NC(=O)Nc3ccc(Cl)c(C(F)(F)F)c3)cc2)ccn1	cell-free assay	0.5 µM	remaining signal	82%
CN1CC(Oc2cnc(C#N)cc2-c2ccn3nc(NC(=O)C4CC4)cc3c2)C1	enzyme activity, inhibitor	1 µM	inhibition	-1%
COc1cc(-c2cn(C3CCc4ccccc4N(CC(F)(F)F)C3=O)nn2)ccc1-n1ccc(C)n1 (stereo not drawn)	cell-free assay, competition with immobilised ligand	1 µM	remaining binding	92%
COc1cc(Nc2cnc(C#N)c(O[C@H](C)CN(C)C)n2)ncc1-c1cnn(C)c1	enzyme activity, inhibitor, radiometric	10 µM	remaining activity	75%
FC(F)(F)Oc1cccc(-c2cnc3ccc(-c4ccncc4)nn23)c1	enzyme activity, inhibitor, radiometric	5 µM	activity vs control	87%
Cn1c(=O)n(-c2ccc(C(C)(C)C#N)cc2)c2c3cc(-c4cnc5ccccc5c4)ccc3ncc21	enzyme activity, inhibitor	10 µM	remaining activity	81%
O=C(Nc1cnn(-c2csc(C(=O)NC3COC3)c2)c1)Nc1c(F)cccc1Cl	enzyme activity, inhibitor	5 µM	remaining activity	90.6%
C[C@H](c1ccnc(Nc2nc3ccc(-c4cc(N(C)C)ncn4)cc3[nH]2)c1)N1CCN(C(=O)CC(F)(F)F)CC1	cell-free assay, competition with immobilised ligand	0.1 µM	remaining binding	100%
CCN(CC)CCNC(=O)c1c(C)[nH]c(/C=C2\C(=O)Nc3ccc(F)cc32)c1C	cell-free assay	0.5 µM	remaining signal	71.5%
Cc1cc(C)c(-n2ccn3nc(-c4cccnc4)cc23)cc1NC(=O)c1cc(C#N)cc(S(F)(F)(F)(F)F)c1	cell-free assay, competition with immobilised ligand	0.1 µM	remaining binding	45.2%
CC(C)(O)[C@H]1CC[C@H](Nc2ccc3ncc(-c4cccc(C(F)(F)F)c4)n3n2)CC1	enzyme activity, inhibitor	1 µM	remaining activity	82.6%
Cc1cnc(NC2CCOCC2)nc1-n1cnc(C(=O)NC(CN)c2cc(F)cc(Cl)c2)c1 (stereo not drawn)	enzyme activity, inhibitor, radiometric	1 µM	remaining activity	67%
O=C1NC(=O)c2cc(Nc3ccc(F)cc3)c(Nc3ccc(F)cc3)cc21	cell-free assay	0.5 µM	remaining signal	90.3%
Cc1nc(C2CCN(C(=O)c3ccc(OC(F)(F)F)cc3N)CC2)c2ncc(N3CCN(C)CC3)cc2n1	cell-free assay, competition with immobilised ligand	1 µM	remaining binding	100%
O=C(Nc1cnn(-c2csc(C(=O)NC3COC3)c2)c1)Nc1ccccc1Cl	enzyme activity, inhibitor	5 µM	remaining activity	122%
